# TRPC6 inhibitor – mouse TRPC6 channel inhibitors, primary screen, cell-based, HEK293, membrane potential dye | Short transient receptor potential channel 6 (Mus musculus), Q61143 | ACh-evoked depolarization; hits give low values | B-score at 10 µM | 310,000 tested, 1.1% active | AID 2553, 2010;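 active = B-score under library mean minus 3 SD, initial fluorescence not abnormally high, positive integrated signal ratio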;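 note: B-score derived from integrated fluorescence ratio over the kinetic read; more negative B-score means stronger inhibition of depolarization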
# Target sequence (Q61143 whole entry, looked up): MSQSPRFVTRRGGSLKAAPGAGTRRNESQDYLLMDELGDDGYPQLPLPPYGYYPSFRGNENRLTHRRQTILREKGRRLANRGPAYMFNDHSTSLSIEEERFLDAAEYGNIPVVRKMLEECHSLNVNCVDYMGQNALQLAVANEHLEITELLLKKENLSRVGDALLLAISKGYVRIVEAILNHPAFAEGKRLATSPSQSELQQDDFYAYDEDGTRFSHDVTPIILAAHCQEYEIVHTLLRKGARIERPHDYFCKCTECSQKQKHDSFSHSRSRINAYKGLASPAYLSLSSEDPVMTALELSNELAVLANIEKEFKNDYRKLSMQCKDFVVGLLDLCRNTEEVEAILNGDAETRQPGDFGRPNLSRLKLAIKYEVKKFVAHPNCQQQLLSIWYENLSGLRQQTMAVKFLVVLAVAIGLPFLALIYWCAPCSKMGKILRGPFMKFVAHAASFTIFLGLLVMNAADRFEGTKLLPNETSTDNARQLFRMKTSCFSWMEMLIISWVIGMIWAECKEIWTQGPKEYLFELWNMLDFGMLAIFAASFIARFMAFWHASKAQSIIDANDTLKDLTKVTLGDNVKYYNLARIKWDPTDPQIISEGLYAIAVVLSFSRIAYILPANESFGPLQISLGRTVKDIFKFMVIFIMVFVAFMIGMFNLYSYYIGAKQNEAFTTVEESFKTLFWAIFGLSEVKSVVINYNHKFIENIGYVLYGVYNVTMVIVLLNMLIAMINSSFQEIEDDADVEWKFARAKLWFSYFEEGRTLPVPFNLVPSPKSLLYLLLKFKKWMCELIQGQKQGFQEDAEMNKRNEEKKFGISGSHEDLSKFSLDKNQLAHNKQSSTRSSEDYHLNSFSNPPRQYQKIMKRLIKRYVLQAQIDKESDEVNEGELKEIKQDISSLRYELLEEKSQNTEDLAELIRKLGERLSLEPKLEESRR
# TRPC6 act – mouse TRPC6 channel activators, primary screen, cell-based, HEK293, membrane potential dye; HEK293-TRPC6 membrane potential dye fluorescence; hits give high values; 310,000 tested, 0.13% active; B-score at 10 µM; AID 2550, 2010;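 active = B-score of the integrated fluorescence ratio above library mean plus 3 SD, and starting fluorescence ratio within library mean plus 5 SD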;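 note: higher score means more depolarization so channel activation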
# TRPC4 act – activators of mouse TRPC4 channel, primary screen, Fluo4 calcium, HEK293 TRPC4beta/mu-opioid cells; 310,000 tested, 0.49% active; Short transient receptor potential channel 4 (Mus musculus), Q9QUQ5; B-score at 10 µM; Fluo4 calcium fluorescence; hits give high values;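 active = B-score above 5 SD of library B-scores, and initial fluorescence ratio not above library mean plus 5 SD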;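 note: positive B-score marks a calcium rise read as TRPC4 activation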
#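 Assay system: HEK293 stable line with TRPC4beta plus mu-opioid receptor; schedule: 45 min room-temperature Fluo4 loading, 110 s read; technique: kinetic Fluo4 calcium fluorescence; evaluation: integrated baseline-normalised fluorescence ratio, converted to per-well B score; controls: buffer (low) and maximal DAMGO (high)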
# TRPC4 block – inhibitors of mouse TRPC4 channel, primary screen, Fluo4 calcium, HEK293 TRPC4beta/mu-opioid cells; DAMGO-evoked Fluo4 calcium flux; hits give low values; 300,000 tested, 0.39% active; Short transient receptor potential channel 4 (Mus musculus), Q9QUQ5; B-score at 10 µM; AID 2247, 2010;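 active = B-score over 3 SD under the library average, no early fluorescence shift, positive overall ratio signal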
#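 Material: HEK293 cells with stable TRPC4beta plus mu-opioid receptor expression; probe or stimulus: DAMGO in two steps, submaximal then maximal; technique: Fluo4 calcium fluorescence by kinetic imaging, 5 s 1 Hz baseline; measure: integrated fluorescence ratio relative to baseline, converted to per-well B score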
# TRPC4 PAM – positive allosteric modulators of TRPC4, primary screen, cell-based, mouse TRPC4beta, HEK293 mu-opioid, Fluo-4 calcium | 310,000 tested, 0.42% active | DAMGO EC20, Fluo-4 Ca2+ flux; hits give high values | Short transient receptor potential channel 4 (Mus musculus), Q9QUQ5 | B-score at 10 µM;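 active = B-score of calcium response area above 5 SD of library B-scores, with initial fluorescence ratio within 5 SD of library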
# TRPC4 sel inh 2 – second check of whether TRPC6 inhibitors also affect mouse TRPC4 | AID 2776 | shares compounds with TRPC6 inhibitor | HEK293 TRPC4/MOR, membrane potential dye fluorescence; channel activated by saturating DAMGO dose | 920 tested, 42% active | inhibition, % at 10 µM;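 active = compounds whose fluorescence signal differed from control wells by over 3 SD, either direction, in both duplicate plates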
# TRPC4 spec – mouse TRPC4 modulation by TRPC6 hits, confirmation, selectivity assay for TRPC6 inhibitor project, cell-based, HEK293 TRPC4/mu-opioid, membrane potential dye. shares compounds with TRPC6 inhibitor. membrane potential fluorescence. activity change, negative = inhibition, % at 10 µM. 920 tested, 61% active. AID 2777, 2010;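 active = rise or fall in signal beyond 3 SD of buffer-only wells in both replicate plates, either sign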;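 note: integrated kinetic ratio of fluorescence range over baseline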
# HEK293 MPD ctr 2-1 – nonspecific membrane potential effects, parental HEK293, confirmation, counter-screen for TRPC6 inhibitor project, cell-based, second counter screen | AID 2779, 2010 | 920 tested, 31% active | signal change vs control, % at 10 µM | shares compounds with TRPC6 inhibitor | parental HEK293 membrane potential dye fluorescence; maximal acetylcholine challenge after compound addition;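 active = membrane potential signal moving either way by over 3 SD of the maximum-effect control, in both duplicate plates, meaning non-specific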
# HEK293 MPD ctr-1 – membrane potential modulation in parental HEK293, confirmation, counter-screen for TRPC6 inhibitor project, cell-based. AID 2780, 2010. 920 tested, 60% active. shares compounds with TRPC6 inhibitor. membrane potential signal change, % at 10 µM. parental HEK293 membrane potential dye fluorescence;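 active = membrane potential signal shifting up or down by more than 3 SD of buffer-only wells, on both duplicate plates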
# HEK293 MPD ctr-2 – parental HEK293 membrane potential modulation, confirmation, counter-screen for TRPC6 modulator project, cell-based; AID 488924, 2010; 2,400 tested, 51% active; shares compounds with TRPC6 inhibitor; membrane potential dye fluorescence; membrane potential signal change, % at 10 µM;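 active = membrane potential signal moves up or down beyond 5 SD from buffer-only wells, on both duplicate plates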
# HEK293 MPD ctr 2-2 – second counter-screen for TRPC6 modulators: effect in parental HEK293 cells | inhibition, % at 10 µM | shares compounds with TRPC6 inhibitor | membrane potential dye fluorescence; after compound, maximal acetylcholine stimulation | 2,400 tested, 14% active;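 active = membrane potential signal drops by more than 5 SD from the mean control signal, in both duplicate plates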
# TRPC4/MOR mod – TRPC4 modulation by TRPC6 hit compounds, confirmation, selectivity assay for TRPC6 modulator project, cell-based, HEK293 TRPC4/mu-opioid, membrane potential dye, mouse. AID 488927, 2010. shares compounds with TRPC6 inhibitor. percent change from control (negative = decrease, positive = increase), % at 10 µM. 2,400 tested, 69% active. membrane potential fluorescence;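 active = membrane potential signal moved up or down beyond 5 SD of buffer control wells, in both duplicate plates, actives on both sides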
# TRPC4/MOR inh 2 – second selectivity test of TRPC6 modulators against mouse TRPC4 | shares compounds with TRPC6 inhibitor | HEK293 TRPC4/mu-opioid, membrane potential dye fluorescence; stimulated with maximal-effect DAMGO | inhibition, % at 10 µM | 2,400 tested, 55% active;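 active = drop in membrane potential signal beyond 5 SD of the control wells in both duplicate plates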;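 note: TRPC4 counter screen for TRPC6 hits run under conditions tuned for TRPC6 not TRPC4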
# TRPC6 inh conf – mouse TRPC6 channel inhibitors, confirmation, HEK293 cells, membrane potential dye, duplicate; shares compounds with TRPC6 inhibitor; ACh-evoked depolarization; inhibition, % at 10 µM; 3,300 tested, 43% active; AID 488960, 2010;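 active = fluorescence ratio falls more than 5 SD below the full-stimulation control mean, in both duplicate runs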;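 note: integrated fluorescence ratio of peak minus minimum over baseline after agonist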
# TRPC6 act conf – mouse TRPC6 channel activators, confirmation, HEK293 cells, membrane potential dye, duplicate; 2,800 tested, 11% active; shares compounds with TRPC6 inhibitor; activation, % at 10 µM; HEK293-TRPC6 membrane potential dye fluorescence, FDSS;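 active = ratio signal rise beyond 5 SD above unstimulated control wells' mean, seen in both duplicate runs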
# A number is an active result; - = inactive; . = no result shown; + = active, no number. In the library only some 2.3% were active in any assay of this set; here they are far more common.
SMILES,TRPC6 inhibitor,TRPC6 act,TRPC4 act,TRPC4 block,TRPC4 PAM,HEK293 MPD ctr-2,HEK293 MPD ctr 2-2,TRPC4/MOR mod,TRPC4/MOR inh 2,TRPC6 inh conf,TRPC6 act conf,others
Cc1ccc(C)c(CS(=O)(=O)c2cn(CC(=O)N3CCC(C)CC3)c3ccccc23)c1,-,-,-,-,-,.,.,.,.,.,.,
COc1ccc([C@H]2[C@H](C(=O)C(C)(C)C)N3N=Cc4ccccc4C3C23C(=O)OC(C)(C)OC3=O)cc1 (stereo not given in full),-6.03,-,-,-,-,-,-,9.0%,-,-,-,
CC(C)(C)NC(=O)NC(=O)COC(=O)CNS(=O)(=O)/C=C/c1ccccc1,-,-,-,-,-,.,.,.,.,.,.,
COC(=O)c1ccc(-c2noc(CN(Cc3nccn3C)C(C)C)n2)cc1,-5.08,-,-,-,-,-,-,-,-,-,-,
O=C(CCl)N1CCN2C(=O)c3ccccc3C12c1ccc(Cl)cc1 (stereo not given),-,-,-,-,-,.,.,.,.,.,.,
CCOC(=O)c1c(NC(=O)COC(=O)CCOc2ccc(C)cc2)sc(C(=O)N(C)C)c1C,-,14,-,-,-,480%,-,44%,66%,-,-,
O=[N+]([O-])c1cc(Cl)cc(/C=N/NC(=S)Nc2ccc(S(=O)(=O)N3CCOCC3)cc2)c1O,-7.58,-,-,-,26,.,.,.,.,-,-,TRPC4 sel inh 2=57.0%;TRPC4 spec=-24.2%;HEK293 MPD ctr 2-1=-;HEK293 MPD ctr-1=-274.0%
CCCN1CCCc2cc(CN(CCCN3CCOCC3)C(=O)Nc3ccc(OCC)cc3)ccc21,-5.3,-,-,-,-,-,-,-,38%,-,-,
Cc1ccc(N2CCN(S(=O)(=O)c3ccc4c(c3)oc(=O)n4C)CC2C)cc1 (stereo not given),-,-,-,-,-,.,.,.,.,.,.,
CCNC(=O)NC1c2ccccc2CSc2ccccc21 (stereo not given),-,-,-,-,-,.,.,.,.,.,.,
c1ccc(CN2CCC(Nc3nc(-c4cccnc4)nc4ccccc34)CC2)cc1,-6.3,-,-,-,-,-294%,-,-52%,66%,56%,-,
COc1cc(OC)cc(C(=O)N[C@H](C(=O)NCc2ccc(F)cc2)C(C)C)c1,-,-,-,-,-,.,.,.,.,.,.,
CCOC(=O)C1NC(=O)CC1c1ccccc1 (stereo not given),-,-,-,-,-,.,.,.,.,.,.,
CC(C)Cc1nnc(NC(=O)c2ccc3c(=O)n4c(nc3c2)CCC4)s1,-7.72,-,-,-,-,.,.,.,.,-,-,TRPC4 sel inh 2=-;TRPC4 spec=-14.8%;HEK293 MPD ctr 2-1=-;HEK293 MPD ctr-1=-280.5%
NC1=NC2(CCCCC2)n2c(nc3ccccc32)N1,-,-,-,-,-,.,.,.,.,.,.,
COc1cccc(CN(C)C(=O)C2CC(=O)N(c3ccc4c(c3)OCCO4)C2)c1 (stereo not given),-,-,-,-,-,.,.,.,.,.,.,
CC1CC(C)(C)NC(=S)N1CCCC(=O)N1CCN(c2ccccc2F)CC1 (stereo not given),-,-,-,-,-,.,.,.,.,.,.,
COc1ccc(OC)c2sc(N(CCN(C)C)C(=O)c3ccc4ccccc4c3)nc12,-7.6,-,-,-,12,.,.,.,.,79%,-,TRPC4 sel inh 2=-;TRPC4 spec=-;HEK293 MPD ctr 2-1=-;HEK293 MPD ctr-1=-
CC1CC(C)CN(c2nc3c(c(=O)n(C)c(=O)n3C)n2CCSc2ncccn2)C1 (stereo not given),-,-,-,-,-,.,.,.,.,.,.,
CCCSCCCNC(=O)c1ccc(C)c(NC(=O)C2=C(C)OCCS2)c1,-,-,-,-,-,.,.,.,.,.,.,
CC(OC(=O)c1cccc(-n2cnnn2)c1)C(=O)Nc1ccc(F)cc1 (stereo not given),-,-,-,-,-,.,.,.,.,.,.,
OC(CNCc1ccc(Cl)cc1)C(F)(F)F (stereo not given),-,-,-,-,-,.,.,.,.,.,.,
COc1ccc(-c2nc3ccc(C)cn3c2NCc2ccc3c(c2)OCO3)cc1,-,-,-,-,-,.,.,.,.,.,.,
Cc1cc(C)n2[nH]c(=O)c(N=Nc3ccc(S(N)(=O)=O)cc3)c2n1,-15,-,-,-,-,-397%,102%,-60%,68%,79%,-,
CCOC(=O)N1CCN(c2ccc(S(=O)(=O)N(Cc3ccccc3)Cc3ccccc3)cn2)CC1,-5.3,-,-,-,-,-,-,12%,-,-,-,
CC(=O)Nc1ccc(C(=O)OCCC(C)C)cc1,-6.8,-,-,-,-,.,.,.,.,-,-,TRPC4 sel inh 2=-;TRPC4 spec=-;HEK293 MPD ctr 2-1=-;HEK293 MPD ctr-1=-
Cc1cc(Br)ccc1OCCCCNC(C)(C)C,-,-,-,-,-,.,.,.,.,.,.,

# Source: PubChem (Johns Hopkins Ion Channel Center)
